In ChEMBL document CHEMBL5058577, “EUbOPEN Chemogenomics Library 2 (Multiplex)” (2022):

Tested on: HEK-293T
Assay: Multiplex assay against HEK293T
Assay type: toxicity, cell-based
Conditions: human
Method in brief: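 Phenotypes for tubulin, mitochondrial mass and membrane permeability are expressed as per cents of healthy-nucleus cells. Cells were stained live at seeding with Hoechst33342, BioTracker Green Microtubule Cytoskeleton Dye, MitoTracker Red and Annexin V Alexa Fluor 680, then imaged after compound addition on a CQ1 microscope at 37°C and 5% CO2. Machine-learning gating in CellPathfinder separated Hoechst high-intensity objects from normal cells, divided normal cells by nuclear state (healthy, pyknosed, fragmented) and divided pyknosed cells into mitotic or apoptotic.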

[1] = 12 h, 1 µM, compound concentration 1 uM, replicate 1
[2] = 12 h, 1 µM, compound concentration 1 uM, replicate 2
[3] = 12 h, 10 µM, compound concentration 10 uM, replicate 1
[4] = 12 h, 10 µM, compound concentration 10 uM, replicate 2
[5] = 24 h, 1 µM, compound concentration 1 uM, replicate 1
[6] = 24 h, 1 µM, compound concentration 1 uM, replicate 2
[7] = 24 h, 10 µM, compound concentration 10 uM, replicate 1
[8] = 24 h, 10 µM, compound concentration 10 uM, replicate 2
[9] = 48 h, 1 µM, compound concentration 1 uM, replicate 1
[10] = 48 h, 1 µM, compound concentration 1 uM, replicate 2
[11] = 48 h, 10 µM, compound concentration 10 uM, replicate 1
[12] = 48 h, 10 µM, compound concentration 10 uM, replicate 2

## Cc1cccc(NC(=O)CN2CCC(c3ccccn3)CC2)c1.Cl.Cl
[1]
  Population Apoptotic (%): 34%
  Population Fragmented Nuclei (%): 7%
  Population Healthy Nuclei (%): 76%
  Population Hoechst High Intensity Objects (%): 5%
  Population Membrane Permeable-Phenotype (%): 0%
  Population Mitochondria Different-Phenotype (%): 54%
  Population Mitotic Cells (%): 65%
  Population Normal (%): 94%
  Population Pyknosed Nuclei (%): 15%
  Population Tubulin-Different-Phenotype (%): 33%
  Total Cell Count: 348
[2]
  Population Apoptotic (%): 46%
  Population Fragmented Nuclei (%): 5%
  Population Healthy Nuclei (%): 82%
  Population Hoechst High Intensity Objects (%): 3%
  Population Mitotic Cells (%): 53%
  Population Normal (%): 96%
  Population Pyknosed Nuclei (%): 11%
  Population Tubulin-Different-Phenotype (%): 22%
  Total Cell Count: 277
[3]
  Population Apoptotic (%): 61%
  Population Fragmented Nuclei (%): 6%
  Population Healthy Nuclei (%): 71%
  Population Hoechst High Intensity Objects (%): 9%
  Population Membrane Permeable-Phenotype (%): 0%
  Population Mitochondria Different-Phenotype (%): 63%
  Population Mitotic Cells (%): 38%
  Population Normal (%): 90%
  Population Pyknosed Nuclei (%): 21%
  Population Tubulin-Different-Phenotype (%): 50%
  Total Cell Count: 291
[4]
  Population Apoptotic (%): 43%
  Population Fragmented Nuclei (%): 10%
  Population Healthy Nuclei (%): 70%
  Population Hoechst High Intensity Objects (%): 14%
  Population Mitochondria Different-Phenotype (%): 79%
  Population Mitotic Cells (%): 56%
  Population Normal (%): 85%
  Population Pyknosed Nuclei (%): 18%
  Population Tubulin-Different-Phenotype (%): 35%
  Total Cell Count: 273
[5]
  Population Apoptotic (%): 32%
  Population Fragmented Nuclei (%): 8%
  Population Healthy Nuclei (%): 81%
  Population Hoechst High Intensity Objects (%): 3%
  Population Membrane Permeable-Phenotype (%): 0%
  Population Mitochondria Different-Phenotype (%): 30%
  Population Mitotic Cells (%): 67%
  Population Normal (%): 96%
  Population Pyknosed Nuclei (%): 9%
  Population Tubulin-Different-Phenotype (%): 22%
  Total Cell Count: 451
[6]
  Population Apoptotic (%): 45%
  Population Fragmented Nuclei (%): 10%
  Population Healthy Nuclei (%): 79%
  Population Hoechst High Intensity Objects (%): 4%
  Population Mitochondria Different-Phenotype (%): 44%
  Population Mitotic Cells (%): 54%
  Population Normal (%): 95%
  Population Pyknosed Nuclei (%): 10%
  Population Tubulin-Different-Phenotype (%): 18%
  Total Cell Count: 339
[7]
  Population Apoptotic (%): 59%
  Population Fragmented Nuclei (%): 8%
  Population Healthy Nuclei (%): 74%
  Population Hoechst High Intensity Objects (%): 7%
  Population Membrane Permeable-Phenotype (%): 0%
  Population Mitochondria Different-Phenotype (%): 60%
  Population Mitotic Cells (%): 40%
  Population Normal (%): 92%
  Population Pyknosed Nuclei (%): 17%
  Population Tubulin-Different-Phenotype (%): 38%
  Total Cell Count: 350
[8]
  Population Apoptotic (%): 50%
  Population Fragmented Nuclei (%): 11%
  Population Healthy Nuclei (%): 75%
  Population Mitochondria Different-Phenotype (%): 64%
  Population Mitotic Cells (%): 50%
  Population Pyknosed Nuclei (%): 13%
  Population Tubulin-Different-Phenotype (%): 26%
  Total Cell Count: 348
[9]
  Population Apoptotic (%): 30%
  Population Fragmented Nuclei (%): 13%
  Population Healthy Nuclei (%): 76%
  Population Hoechst High Intensity Objects (%): 2%
  Population Membrane Permeable-Phenotype (%): 0%
  Population Mitochondria Different-Phenotype (%): 25%
  Population Mitotic Cells (%): 69%
  Population Normal (%): 97%
  Population Pyknosed Nuclei (%): 9%
  Population Tubulin-Different-Phenotype (%): 21%
  Total Cell Count: 688
[10]
  Population Apoptotic (%): 46%
  Population Fragmented Nuclei (%): 8%
  Population Healthy Nuclei (%): 83%
  Population Hoechst High Intensity Objects (%): 4%
  Population Mitochondria Different-Phenotype (%): 24%
  Population Mitotic Cells (%): 53%
  Population Normal (%): 95%
  Population Pyknosed Nuclei (%): 8%
  Population Tubulin-Different-Phenotype (%): 13%
  Total Cell Count: 524
[11]
  Population Apoptotic (%): 46%
  Population Fragmented Nuclei (%): 13%
  Population Healthy Nuclei (%): 75%
  Population Hoechst High Intensity Objects (%): 4%
  Population Membrane Permeable-Phenotype (%): 0%
  Population Mitochondria Different-Phenotype (%): 45%
  Population Mitotic Cells (%): 53%
  Population Normal (%): 95%
  Population Pyknosed Nuclei (%): 10%
  Population Tubulin-Different-Phenotype (%): 26%
  Total Cell Count: 515
[12]
  Population Apoptotic (%): 48%
  Population Fragmented Nuclei (%): 16%
  Population Healthy Nuclei (%): 76%
  Population Hoechst High Intensity Objects (%): 2%
  Population Mitochondria Different-Phenotype (%): 37%
  Population Mitotic Cells (%): 51%
  Population Normal (%): 97%
  Population Pyknosed Nuclei (%): 7%
  Population Tubulin-Different-Phenotype (%): 20%
  Total Cell Count: 544
